Test results reported in ChEMBL document CHEMBL3860041, “Synthesis, biological evaluation and molecular modeling study of some new methoxylated 2-benzylthio-quinazoline-4(3H)-ones as nonclassical antifolates” (Bioorg Med Chem Lett, 2016).

Legend:
Type in all cases: functional
[1] = Growth inhibition of human HL-60(TB) cells at 10 uM after 48 hrs by SRB assay relative to control; conditions: HL-60, 48 h, read-out: GI
Summary of the method: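 NCI disease-oriented human tumour cell line screen: primary single-dose assay at 10 μM across the full 60-cell-line panel spanning nine tumour subpanels.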

[2] = Growth inhibition of human K562 cells at 10 uM after 48 hrs by SRB assay relative to control; conditions: K562, 48 h, read-out: GI
Summary of the method: (§1)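 NCI 60-cell-line panel, nine tumor subpanels; compounds tested at a single dose of 10 μM in the primary screen.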

[3] = Growth inhibition of human MOLT4 cells at 10 uM after 48 hrs by SRB assay relative to control; conditions: MOLT-4, 48 h, read-out: GI; summary of the method: as §1
[4] = Growth inhibition of human RPMI8226 cells at 10 uM after 48 hrs by SRB assay relative to control; conditions: RPMI-8226, 48 h, read-out: GI; summary of the method: as §1
[5] = Growth inhibition of human SR cells at 10 uM after 48 hrs by SRB assay relative to control; conditions: read-out: GI
Summary of the method: (§2)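 Primary screen across the full NCI 60 human tumour cell line panel, which covers nine tumour subpanels. A single dose of 10 μM was applied to each line, and growth was recorded for each cell line.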

[6] = Growth inhibition of human HOP62 cells at 10 uM after 48 hrs by SRB assay relative to control; conditions: HOP-62, 48 h, read-out: GI; summary of the method: as §1
[7] = Growth inhibition of human HOP92 cells at 10 uM after 48 hrs by SRB assay relative to control; conditions: HOP-92, 48 h, read-out: GI; summary of the method: as §1
[8] = Growth inhibition of human NCI-H23 cells at 10 uM after 48 hrs by SRB assay relative to control; conditions: NCI-H23, 48 h, read-out: GI; summary of the method: as §1
[9] = Growth inhibition of human NCI-H460 cells at 10 uM after 48 hrs by SRB assay relative to control; conditions: NCI-H460, 48 h, read-out: GI; summary of the method: as §1
[10] = Growth inhibition of human NCI-H522 cells at 10 uM after 48 hrs by SRB assay relative to control; conditions: NCI-H522, 48 h, read-out: GI; summary of the method: as §1
[11] = Growth inhibition of human HCT116 cells at 10 uM after 48 hrs by SRB assay relative to control; conditions: HCT-116, 48 h, read-out: GI; summary of the method: as §1
[12] = Growth inhibition of human HCT15 cells at 10 uM after 48 hrs by SRB assay relative to control; conditions: HCT-15, 48 h, read-out: GI; summary of the method: as §1
[13] = Growth inhibition of human SF268 cells at 10 uM after 48 hrs by SRB assay relative to control; conditions: SF-268, 48 h, read-out: GI; summary of the method: as §1
[14] = Growth inhibition of human SF295 cells at 10 uM after 48 hrs by SRB assay relative to control; conditions: SF-295, 48 h, read-out: GI; summary of the method: as §1
[15] = Growth inhibition of human U251 cells at 10 uM after 48 hrs by SRB assay relative to control; conditions: U-251, 48 h, read-out: GI; summary of the method: as §2
[16] = Growth inhibition of human SK-MEL-2 cells at 10 uM after 48 hrs by SRB assay relative to control; conditions: SK-MEL-2, 48 h, read-out: GI; summary of the method: as §2
[17] = Growth inhibition of human SK-MEL-28 cells at 10 uM after 48 hrs by SRB assay relative to control; conditions: SK-MEL-28, 48 h, read-out: GI; summary of the method: as §2
[18] = Growth inhibition of human UACC257 cells at 10 uM after 48 hrs by SRB assay relative to control; conditions: UACC-257, 48 h, read-out: GI; summary of the method: as §2
[19] = Growth inhibition of human OVCAR5 cells at 10 uM after 48 hrs by SRB assay relative to control; conditions: OVCAR-5, 48 h, read-out: GI; summary of the method: as §1
[20] = Growth inhibition of human OVCAR8 cells at 10 uM after 48 hrs by SRB assay relative to control; conditions: OVCAR-8, 48 h, read-out: GI; summary of the method: as §1
[21] = Growth inhibition of human A498 cells at 10 uM after 48 hrs by SRB assay relative to control; conditions: A498, 48 h, read-out: GI; summary of the method: as §1
[22] = Growth inhibition of human MDA-MB-231 cells at 10 uM after 48 hrs by SRB assay relative to control; conditions: MDA-MB-231, 48 h, read-out: GI; summary of the method: as §1
[23] = Growth inhibition of human BT549 cells at 10 uM after 48 hrs by SRB assay relative to control; conditions: BT-549, 48 h, read-out: GI; summary of the method: as §1
Cancer cell lines [24] = assay: Potency index, ratio of 5-fluorouracil GI50 to compound GI50 for human breast cancer cells
Summary of the method: (§3)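 GI50 for each cell line came from NCI panel testing over a 5-log dose range, with 5-fluorouracil tested alongside as the reference drug. The index relates the 5-fluorouracil GI50 to the compound GI50 within each tumour subpanel.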

Cancer cell lines [25] = assay: Potency index, ratio of 5-fluorouracil GI50 to compound GI50 for human prostate cancer cells; summary of the method: as §3
Cancer cell lines [26] = assay: Potency index, ratio of 5-fluorouracil GI50 to compound GI50 for human colon cancer cells; summary of the method: as §3
Leukemia cell = assay: Potency index, ratio of 5-fluorouracil GI50 to compound GI50 for human leukemia cells; summary of the method: as §3
[27] = Growth inhibition of human CNS cancer cells after 48 hrs by SRB assay; conditions: Cancer cell lines
Summary of the method: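 Five-log dose range against NCI tumor cell lines, monitoring GI50, TGI and LC50 for each cell line; MG-MID values derived across the panel; 5-fluorouracil positive control.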

[28] = Growth inhibition of human leukemia cells after 48 hrs by SRB assay; conditions: Leukemia cell; for CC50: read-out: LC50 (the source's name)
Summary of the method: (§4)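 Follow-up NCI panel testing over a 5-log dose range for each cell line. GI50, TGI and LC50 were monitored, with 5-fluorouracil run as the positive control. Values are grouped by tumour subpanel.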

[29] = Growth inhibition of human non-small cell lung cancer cells after 48 hrs by SRB assay; conditions: Cancer cell lines; summary of the method: as §4
[30] = Growth inhibition of human melanoma cells after 48 hrs by SRB assay; conditions: Melanoma cell; summary of the method: as §4
[31] = Growth inhibition of human ovarian cancer cells after 48 hrs by SRB assay; conditions: Cancer cell lines; summary of the method: as §4
[32] = Growth inhibition of human renal cancer cells after 48 hrs by SRB assay; conditions: Cancer cell lines; summary of the method: as §4
[33] = Growth inhibition of human MDA-MB-468 cells at 10 uM after 48 hrs by SRB assay relative to control; conditions: MDA-MB-468, 48 h, read-out: GI; summary of the method: as §1

Compound COc1cc(CSc2nc3ccc(C)cc3c(=O)n2-c2ccccc2)cc(OC)c1OC has an inhibition of growth at 10 µM [1] of 87.8%, an inhibition of growth at 10 µM [2] of 89.6% and an inhibition of growth at 10 µM [3] of 78.2%. It also gave an inhibition of growth at 10 µM [4] of 45.1%, an inhibition of growth at 10 µM [5] of 79.7% and an inhibition of growth at 10 µM [6] of 62.2%. It also gave an inhibition of growth at 10 µM [7] of 32.1%, an inhibition of growth at 10 µM [8] of 78% and an inhibition of growth at 10 µM [9] of 79.8%. The inhibition of growth at 10 µM [10] was 91.7%, the inhibition of growth at 10 µM [11] was 73.4% and the inhibition of growth at 10 µM [12] was 69.9%. The inhibition of growth at 10 µM [13] was 52.6%, the inhibition of growth at 10 µM [14] was 67.2% and the inhibition of growth at 10 µM [15] was 61.5%. For the same compound, the inhibition of growth at 10 µM [16] was 85.3%, the inhibition of growth at 10 µM [17] was 47.9% and the inhibition of growth at 10 µM [18] was 49.8%. It also gave an inhibition of growth at 10 µM [19] of 53.6%, an inhibition of growth at 10 µM [20] of 47.2% and an inhibition of growth at 10 µM [21] of 84%. The inhibition of growth at 10 µM [22] was 62.1%, the inhibition of growth at 10 µM [23] was 80.4% and the RatioGI50 (Cancer cell lines [24]) was 10. It also gave a RatioGI50 (Cancer cell lines [25]) of 10, a RatioGI50 (Cancer cell lines [26]) of 10 and a RatioGI50 (Leukemia cell) of 10. The GI50 [27] was 5.4 µM, the LC50 (lethal concentration, 50% net cell kill) [27] was > 100 µM and the TGI [27] was 60.9 µM. The GI50 [28] was 1.8 µM, the TGI [28] was > 100 µM and the CC50 [28] was > 100 µM. For the same compound, the GI50 [29] was 3 µM, the LC50 (concentration killing 50% of cells) [29] was > 100 µM and the TGI [29] was 87 µM. The GI50 [30] was 3.9 µM, the LC50 [30] was > 100 µM and the TGI [30] was 82.2 µM. For the same compound, the GI50 [31] was 4 µM, the LC50 (50% lethal concentration) [31] was > 100 µM and the TGI [31] was 84.6 µM. For the same compound, the GI50 [32] was 4.2 µM, the LC50 [32] was > 100 µM and the TGI [32] was 76.9 µM.
Compound COc1ccccc1-n1c(SCc2cc(OC)c(OC)c(OC)c2)nc2ccc(Cl)cc2c1=O has an inhibition of growth at 10 µM [2] of 87.3%, an inhibition of growth at 10 µM [3] of 84.7% and an inhibition of growth at 10 µM [4] of 82.6%. The inhibition of growth at 10 µM [5] was 84%, the inhibition of growth at 10 µM [6] was 48.2% and the inhibition of growth at 10 µM [7] was 57.1%. The inhibition of growth at 10 µM [8] was 63.9%, the inhibition of growth at 10 µM [9] was 89.2% and the inhibition of growth at 10 µM [10] was < 10%. It also gave an inhibition of growth at 10 µM [11] of 78.9%, an inhibition of growth at 10 µM [12] of 72.2% and an inhibition of growth at 10 µM [13] of 58.4%. For the same compound, the inhibition of growth at 10 µM [14] was 68.2%, the inhibition of growth at 10 µM [15] was 74.5% and the inhibition of growth at 10 µM [16] was < 10%. For the same compound, the inhibition of growth at 10 µM [17] was 50.7%, the inhibition of growth at 10 µM [18] was < 10% and the inhibition of growth at 10 µM [19] was 46.7%. For the same compound, the inhibition of growth at 10 µM [20] was 44.7%, the inhibition of growth at 10 µM [21] was 95% and the inhibition of growth at 10 µM [22] was 44.3%. For the same compound, the inhibition of growth at 10 µM [23] was 60.5%, the inhibition of growth at 10 µM [33] was 84.4% and the RatioGI50 (Cancer cell lines [24]) was 2 - 10. For the same compound, the RatioGI50 (Cancer cell lines [25]) was 2 - 10, the RatioGI50 (Cancer cell lines [26]) was 2 - 10 and the RatioGI50 (Leukemia cell) was 2 - 10. For the same compound, the GI50 [27] was 7.9 µM, the LC50 (lethal concentration, 50% net cell kill) [27] was > 100 µM and the TGI [27] was 63.1 µM. The GI50 [28] was 2.4 µM, the TGI [28] was 86.5 µM and the CC50 [28] was > 100 µM. The GI50 [29] was 5.8 µM, the LC50 (concentration killing 50% of cells) [29] was > 100 µM and the TGI [29] was > 100 µM. The GI50 [30] was 4.2 µM, the LC50 [30] was > 100 µM and the TGI [30] was 91.7 µM. The GI50 [31] was 6.7 µM, the LC50 (50% lethal concentration) [31] was > 100 µM and the TGI [31] was 87.9 µM. The GI50 [32] was 10.6 µM, the LC50 [32] was > 100 µM and the TGI [32] was 93.5 µM.
